≈ marks a conversion by molar mass, not a printed value. Calls of active or inactive are those of the source. The calls are words filed in the database; no cut-off is given here. Square brackets hold non-standard residues; d marks the D form. Peptide text beside a SMILES is read from it. Aoc = NCCCCCCCC(=O)O
Key:
Pseudomonas aeruginosa = experiment: Antimicrobial activity against Pseudomonas aeruginosa PAK after 16 to 20 hrs by broth microdilution assay; type: functional
Outline: (§1)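 Broth microdilution. Twofold peptide dilutions were made in 50% BHI–50% sterile water for oral streptococci and in 1× Mueller-Hinton broth for the other bacteria. First round 500 to 0.97 µg/ml; a second round of 64 to 0.5 µg/ml was run in some cases, reporting its mode. Inoculum ~1 × 10^5 CFU/ml, 37°C for 16–20 h. Read A600; MIC taken as complete inhibition or ≥90% turbidity reduction versus peptide-free control.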

[1] = Antimicrobial activity against Streptococcus gordonii Challis DL1 after 16 to 20 hrs by broth microdilution assay; type: functional, Streptococcus gordonii str. Challis; outline: as §1
Streptococcus sanguinis [2] = experiment: Antimicrobial activity against Streptococcus sanguinis NY101 after 16 to 20 hrs by broth microdilution assay; type: functional; outline: as §1
Staphylococcus aureus = experiment: Antimicrobial activity against methicillin-resistant Staphylococcus aureus after 16 to 20 hrs by broth microdilution assay; type: functional
Outline: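 MRSA grown aerobically in BHI at 37°C. Broth microdilution: 2-fold peptide dilutions in 1× Mueller-Hinton broth, first round 500 to 0.97 µg/ml; if activity below 62.5 µg/ml, sometimes a second round at 64 to 0.5 µg/ml, reporting the mode. Inoculum ~1 × 10^5 CFU/ml, 37°C for 16-20 h. A600 read. MIC = lowest concentration giving complete inhibition or ≥90% turbidity reduction versus peptide-free control.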

Enterococcus faecalis = experiment: Antimicrobial activity against Enterococcus faecalis after 16 to 20 hrs by broth microdilution assay; type: functional; outline: as §1
Streptococcus sobrinus = experiment: Antimicrobial activity against Streptococcus sobrinus ATCC 33478 after 16 to 20 hrs by broth microdilution assay; type: functional; outline: as §1
Escherichia coli = experiment: Antimicrobial activity against Escherichia coli W3110 after 16 to 20 hrs by broth microdilution assay; type: functional; outline: as §1
Streptococcus mitis [3] = experiment: Antimicrobial activity against Streptococcus mitis ATCC 903 after 16 to 20 hrs by broth microdilution assay; type: functional; outline: as §1
Streptococcus mutans [4] = experiment: Antimicrobial activity against Streptococcus mutans UA159 after 16 to 20 hrs by broth microdilution assay; type: functional; outline: as §1
Streptococcus mutans [5] = experiment: Antimicrobial activity against Streptococcus mutans UA159 assessed as inhibition of bacterial biofilm formation at 25 uM after 3 mins by fluorescence assay; type: functional
Outline: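 S. mutans UA159 overnight culture was diluted 1:5,000 in TH with 1% sucrose and grown as biofilm for 24 h. Biofilms were exposed 3 min at room temperature to 25 µM fluorescein-labelled peptide in HEPES/NaHCO3/NaCl/MgCl2 buffer with 0.1% CTAB, pH 7.4, then washed twice. Green fluorescence images were taken and biofilm-associated green pixels quantified as binding intensity units.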

Streptococcus sanguinis [6] = experiment: Antimicrobial activity against Streptococcus sanguinis NY101 at 25 ug/ml after 30 mins by time-kill assay; type: functional, organism-based
Outline: (§2)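 Time-kill. Overnight cultures were diluted in BHI to A600 0.08 and treated with peptide at 25 µg/ml for 30 s to 2 h. Aliquots were diluted 1:50 in BHI, held on ice, plated and counted after 24 h as surviving CFU/ml. Three independent experiments, mean with SD; unpaired Student t test.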

Streptococcus mutans [7] = experiment: Antimicrobial activity against Streptococcus mutans JM11 assessed as inhibition of bacterial biofilm formation at 50 uM after 10 mins; type: functional
Outline: (§3)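 Mixed-species biofilms were grown 24 h at 37°C anaerobically in TH with 50% filter-sterilized pooled human saliva and 1% sucrose. Inoculum: S. mutans JM11 at 1 × 10^6 CFU/well plus S. oralis, S. gordonii, S. sanguinis, S. mitis and S. salivarius at 2 × 10^5 CFU/well each. Survivors were plated on TH agar for total streptococci and on TH agar with 800 µg/ml spectinomycin for JM11. Detection limit 100 CFU/ml.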

Streptococcus mitis [8] = experiment: Antimicrobial activity against Streptococcus mitis ATCC 903 at 25 ug/ml after 30 mins by time-kill assay; type: functional, organism-based; outline: as §2
Streptococcus mutans [9] = experiment: Antimicrobial activity against Streptococcus mutans UA159 assessed as inhibition of viability of bacterial biofilm at 25 ug/ml treated for 1 min measured after 4 hrs; type: functional
Outline: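 S. mutans biofilms were seeded from overnight culture diluted 1:50 in TH broth with 0.5% sucrose, centrifuged, and grown 4 h anaerobically at 37°C. They were exposed to peptide in 1× PBS for about 1 min, washed, and given fresh TH broth without sucrose. Recovery was read as A600 after 4 h anaerobic incubation at 37°C. Three experiments; unpaired t test.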

[10] = test system: Streptococcus gordonii str. Challis; experiment: Antimicrobial activity against Streptococcus gordonii Challis DL1 at 25 ug/ml after 30 mins by time-kill assay; type: functional; outline: as §2
Streptococcus mutans [11] = experiment: Antimicrobial activity against Streptococcus mutans UA159 at 25 ug/ml after 30 mins by time-kill assay; type: functional; outline: as §2
Streptococcus salivarius = experiment: Antimicrobial activity against Streptococcus salivarius assessed as inhibition of bacterial biofilm formation at 50 uM after 10 mins; type: functional; outline: as §3
Streptococcus sanguinis [12] = experiment: Antimicrobial activity against Streptococcus sanguinis assessed as inhibition of bacterial biofilm formation at 50 uM after 10 mins; type: functional; outline: as §3
Streptococcus mitis [13] = experiment: Antimicrobial activity against Streptococcus mitis assessed as inhibition of bacterial biofilm formation at 50 uM after 10 mins; type: functional; outline: as §3
Streptococcus gordonii = experiment: Antimicrobial activity against Streptococcus gordonii assessed as inhibition of bacterial biofilm formation at 50 uM after 10 mins; type: functional; outline: as §3
Streptococcus oralis = experiment: Antimicrobial activity against Streptococcus oralis assessed as inhibition of bacterial biofilm formation at 50 uM after 10 mins; type: functional; outline: as §3

Row | Compound | MIC (Pseudomonas aeruginosa) [µg/mL] | MIC [1] [µg/mL] | MIC (Streptococcus sanguinis [2]) [µg/mL] | MIC (Staphylococcus aureus) [µg/mL] | MIC (Enterococcus faecalis) [µg/mL] | MIC (Streptococcus sobrinus) [µg/mL] | MIC (Escherichia coli) [µg/mL] | MIC (Streptococcus mitis [3]) [µg/mL] | MIC (Streptococcus mutans [4]) [µg/mL] | inhibition (Streptococcus mutans [5]) | also measured
1 | H-LIKHILHRL-NH2 | > 500 | > 500 | > 500 | > 500 | > 500 | > 500 | > 500 | > 500 | 125 | Active | –
2 | H-FIKHFIHRFGGGRWRWRWF-NH2 | 62.5 | 32 | 32 | 32 | – | – | – | 32 | 8 | Active | Activity (Streptococcus sanguinis [6]): Active; inhibition (Streptococcus mutans [7]): Active; Activity (Streptococcus mitis [8]): Active; inhibition (Streptococcus mutans [9]): Active; Activity [10]: Active; Activity (Streptococcus mutans [11]): Active
3 | H-FHFHLHFSATFIKHFIHRF-NH2 | 125 | – | 62.5 | 125 | 62.5 | 250 | 125 | – | 16 | Active | –
4 | H-RWRWRWF-NH2 | 32 | 32 | 32 | 32 | – | – | – | 32 | 4 | Active | inhibition (Streptococcus salivarius): inactive; inhibition (Streptococcus sanguinis [12]): inactive; inhibition (Streptococcus mitis [13]): inactive; Activity (Streptococcus sanguinis [6]): Active; inhibition (Streptococcus gordonii): inactive; Activity (Streptococcus mitis [8]): Active; inhibition (Streptococcus mutans [9]): Active; inhibition (Streptococcus oralis): inactive; Activity [10]: Active; Activity (Streptococcus mutans [11]): Active
5 | H-AAKHAAHRA-NH2 | > 500 | > 500 | > 500 | > 500 | > 500 | > 500 | > 500 | > 500 | > 500 | inactive | –
6 | H-WWKDWWERW-NH2 | > 500 | > 500 | > 500 | > 500 | > 500 | > 500 | > 500 | > 500 | > 500 | Active | –
7 | H-FHFHLHFPSGSPFIKHFIHRF-NH2 | > 500 | – | 62.5 | > 500 | 250 | 62.5 | 125 | – | 62.5 | Active | –
8 | H-FIKHFIHRF-NH2 | > 500 | > 500 | 125 | > 500 | > 500 | 125 | > 500 | > 500 | 125 | Active | –
9 | H-WWHSWWSTW-NH2 | > 125 | 125 | 125 | > 125 | > 125 | 125 | 125 | 125 | 125 | Active | –
10 | N=C(NCCCCCCNC(=N)NC(=N)Nc1ccc(Cl)cc1)NC(=N)Nc1ccc(Cl)cc1 [CHLORHEXIDINE] | – | – | – | – | – | – | – | – | – | – | inhibition at 50 µM (Streptococcus salivarius): 95%; inhibition at 50 µM (Streptococcus sanguinis [12]): 95%; inhibition at 50 µM (Streptococcus mitis [13]): 95%; inhibition at 50 µM (Streptococcus gordonii): 95%; inhibition at 50 µM (Streptococcus mutans [7]; JM11, 10 min): 95%; inhibition (Streptococcus mutans [9]): Active; inhibition at 50 µM (Streptococcus oralis): 95%
11 | CC[C@H](C)[C@H](NC(=O)[C@H](Cc1ccccc1)NC(=O)[C@H](Cc1cnc[nH]1)NC(=O)[C@H](CCCCN)NC(=O)[C@@H](NC(=O)[C@@H](N)Cc1ccccc1)[C@@H](C)CC)C(=O)N[C@@H](Cc1cnc[nH]1)C(=O)N[C@@H](CCCNC(=N)N)C(=O)N[C@@H](Cc1ccccc1)C(=O)NCCCCCCCC(=O)N[C@@H](CCCNC(=N)N)C(=O)N[C@@H](Cc1c[nH]c2ccccc12)C(=O)N[C@@H](CCCNC(=N)N)C(=O)N[C@@H](Cc1c[nH]c2ccccc12)C(=O)N[C@@H](CCCNC(=N)N)C(=O)N[C@@H](Cc1c[nH]c2ccccc12)C(=O)N[C@@H](Cc1ccccc1)C(N)=O (H-FIKHFIHRF[Aoc]RWRWRWF-NH2) | 62.5 (≈ 24.4 µM) | 32 (≈ 12.5 µM) | 32 (≈ 12.5 µM) | 32 (≈ 12.5 µM) | – | – | – | 16 (≈ 6.25 µM) | 8 (≈ 3.13 µM) | – | Activity (Streptococcus sanguinis [6]): Active; Activity (Streptococcus mitis [8]): Active; Activity [10]: Active; Activity (Streptococcus mutans [11]): Active
12 | H-WWYNWWQDW-NH2 | > 500 | > 500 | > 500 | > 500 | > 500 | > 500 | > 500 | > 500 | > 500 | – | –
13 | H-WWSYWWTQW-NH2 | > 125 | 125 | 125 | > 125 | > 125 | 125 | 125 | 125 | 125 | Active | –
14 | H-WWQDWWNEW-NH2 | > 500 | > 500 | > 500 | > 500 | > 500 | > 500 | > 500 | > 500 | > 500 | Active | –
15 | H-LIKHILHRLGGGFHFHLHF-NH2 | 250 | – | 62.5 | 62.5 | 32 | 32 | 250 | – | 16 | – | –
